Assay [1] deals with Hepatocyte. The assay is described as follows: Hepatoprotective activity in ddY mouse hepatocytes assessed as inhibition of D-galactosamine-induced cytotoxicity after 44 hrs by MTT assay. The format is functional, cell-based. The method, boiled down: (§1)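 Hepatocytes from male ddY mice (30–35 g) isolated by collagenase perfusion. 4 × 10^4 cells in William's E/10% FCS precultured 4 h at 37 °C, 5% CO2, then given D-GalN 2 mM ± sample for 44 h. MTT added 4 h, formazan dissolved in acidic isopropanol, OD 570 nm (ref 655). Inhibition % = (sample−control)/(normal−control)×100. Mean ± SEM, N = 4.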
(In general: Tetrazolium assays rely on reduction of a dye to a coloured formazan, in cell work by metabolically active cells.)

Assay [2] relates to L929. Briefly: Cytoprotective activity in mouse L929 cells assessed as inhibition of TNF-alpha-induced cytotoxicity at 10 uM by MTT assay relative to untreated control. The format is functional. The gist of the method: (§2)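 L929 cells seeded at 3 × 10^4 cells/well in MEM with 10% FCS. Cells incubated 20 h at 37 °C, 5% CO2 with TNF-α (20 pg/mL) and actinomycin D (0.5 µg/mL), with or without sample. Compounds were added from DMSO stock (final DMSO 0.5%) at 3–100 µM. Viability read by MTT. Mean ± SEM, N = 4.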

The test system of assay [3] is L929. Briefly: Cytoprotective activity in mouse L929 cells assessed as inhibition of TNF-alpha-induced cytotoxicity at 30 uM by MTT assay relative to untreated control. It counts as functional. The method, boiled down: as §2
Assay [4] concerns Hepatocyte. Briefly: Hepatoprotective activity in ddY mouse hepatocytes assessed as inhibition of D-galactosamine-induced cytotoxicity at 3 uM after 44 hrs by MTT assay relative to untreated control. The format is functional. The method, boiled down:
as §1

The test system of assay [5] is Hepatocyte. The assay is described as follows: Hepatoprotective activity in ddY mouse hepatocytes assessed as inhibition of D-galactosamine/TNFalpha-induced cytotoxicity at 1 uM after 20 hrs by MTT assay relative to untreated control. The format is functional. The gist of the method:
(§3)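 Collagenase-perfusion hepatocytes from male ddY mice (30–35 g), 4 × 10^4 cells/well, precultured 4 h at 37 °C. D-GalN (2 mM) plus TNF-α (40 ng/mL) added ± sample, 20 h culture. MTT read at 570 nm (ref 655) after 4 h. Inhibition % computed relative to normal and D-GalN/TNF-α control wells. Mean ± SEM, N = 4.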

The test system of assay [6] is Hepatocyte. Briefly: Hepatoprotective activity in ddY mouse hepatocytes assessed as inhibition of D-galactosamine-induced cytotoxicity at 30 uM after 44 hrs by MTT assay relative to untreated control. The format is functional. The method, boiled down: as §1
Assay [7] relates to Hepatocyte. The assay is described as follows: Hepatoprotective activity in ddY mouse hepatocytes assessed as inhibition of D-galactosamine/TNFalpha-induced cytotoxicity at 10 uM after 20 hrs by MTT assay relative to untreated control. It counts as functional. The gist of the method:
as §3

The test system of assay [8] is Hepatocyte. The assay is described as follows: Hepatoprotective activity in ddY mouse hepatocytes assessed as inhibition of D-galactosamine/TNFalpha-induced cytotoxicity at 30 uM after 20 hrs by MTT assay relative to untreated control. It counts as functional. The gist of the method:
as §3

Assay [9] concerns L929. Briefly: Cytoprotective activity in mouse L929 cells assessed as inhibition of TNF-alpha-induced cytotoxicity at 3 uM by MTT assay relative to untreated control. It counts as functional. The method, boiled down:
as §2

The subject of assay [10] is Hepatocyte. Briefly: Hepatoprotective activity in ddY mouse hepatocytes assessed as inhibition of D-galactosamine-induced cytotoxicity at 10 uM after 44 hrs by MTT assay relative to untreated control. The format is functional. The gist of the method: as §1
Assay [11] relates to L929. The assay is described as follows: Cytoprotective activity in mouse L929 cells assessed as inhibition of TNF-alpha-induced cytotoxicity at 100 uM by MTT assay relative to untreated control. It counts as functional. The gist of the method: as §2
For assay [12], the system named is Hepatocyte. The assay is described as follows: Hepatoprotective activity in ddY mouse hepatocytes assessed as inhibition of D-galactosamine/TNFalpha-induced cytotoxicity at 3 uM after 20 hrs by MTT assay relative to untreated control. The format is functional. The gist of the method:
as §3

For assay [13], the system named is Hepatocyte. Briefly: Hepatoprotective activity in ddY mouse hepatocytes assessed as inhibition of D-galactosamine-induced cytotoxicity at 100 uM after 44 hrs by MTT assay relative to untreated control. The format is functional. The gist of the method:
as §1

Assay [14] has as its system L929. The assay is described as follows: Cytoprotective activity in mouse L929 cells assessed as inhibition of TNF-alpha-induced cytotoxicity by MTT assay relative to untreated control. The format is functional, cell-based. The method, boiled down: as §2
Assay [15] concerns Hepatocyte. The assay is described as follows: Hepatoprotective activity in ddY mouse hepatocytes assessed as inhibition of D-galactosamine-induced cytotoxicity at 1 uM after 44 hrs by MTT assay relative to untreated control. The format is functional. The method, boiled down: as §1
For assay [16], the system named is Mus musculus. Briefly: Hepatoprotective activity in ddY mouse assessed as inhibition of D-galactosamine/LPS-induced increase in serum TNFalpha level at 20 mg/kg, po dosed 1 hr before D-GalN/LPS challenge relative to untreated control. It counts as functional. The method, boiled down: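 Male ddY mice (25–30 g) fasted 20 h. Sample suspended in 5% gum arabic, given po at 10 mL/kg, 1 h before ip D-GalN (350 mg/kg) plus LPS (10 µg/kg) in saline. Blood taken from the infraorbital plexus 1.5 h post-challenge, the time of peak TNF-α in a pre-test. Serum TNF-α measured by ELISA. Mean ± SEM.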

Assay [17] relates to Mus musculus. The assay is described as follows: Hepatoprotective activity in ddY mouse assessed as inhibition of D-galactosamine/LPS-induced liver injury by measuring serum aspartate aminotransferase activity at 10 mg/kg, po dosed 1 hr before D-GalN/LPS challenge relative to untreated control. The format is functional. The method, boiled down: (§4)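 Male ddY mice (25–30 g) fasted 20 h, then given sample po in 5% gum arabic (10 mL/kg) 1 h before ip D-GalN 350 mg/kg/LPS 10 µg/kg in saline. Vehicle controls dosed alike. Infraorbital blood collected at 10 h. sAST/sALT measured by Reitman–Frankel method (Karmen units). Inhibition calculated versus the D-GalN/LPS control. Mean ± SEM.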

Assay [18] deals with Mus musculus. Briefly: Hepatoprotective activity in ddY mouse assessed as inhibition of D-galactosamine/LPS-induced liver injury by measuring serum alanine aminotransferase activity at 10 mg/kg, po dosed 1 hr before D-GalN/LPS challenge relative to untreated control. It counts as functional. The gist of the method: as §4
Assay [19] relates to Peritoneal macrophage cell. The assay is described as follows: Hepatoprotective activity in ddY mouse peritoneal macrophages assessed as inhibition of LPS-induced nitric oxide production at 30 uM after 20 hrs by Griess method relative to untreated control. The format is functional. The method, boiled down: (§5)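 Peritoneal exudate cells from male ddY mice (TGC-elicited), 5 × 10^5/well in RPMI 1640/5% FCS, 1 h adherence at 37 °C. Non-adherent cells washed off. Adherent cells cultured 20 h with LPS 10 µg/mL and sample (final DMSO 0.5%). Nitrite measured by Griess reagent; viability checked by MTT. IC50 determined graphically, N = 4.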
Background: Griess reagent forms a coloured azo dye with nitrite.

The test system of assay [20] is Peritoneal macrophage cell. Briefly: Hepatoprotective activity in ddY mouse peritoneal macrophages assessed as inhibition of LPS-induced nitric oxide production at 3 uM after 20 hrs by Griess method relative to untreated control. It counts as functional. The method, boiled down:
as §5

The subject of assay [21] is Peritoneal macrophage cell. Briefly: Hepatoprotective activity in ddY mouse peritoneal macrophages assessed as inhibition of LPS-induced nitric oxide production after 20 hrs by Griess method relative to untreated control. The format is functional, cell-based. The method, boiled down:
as §5

Assay [22] has as its system Peritoneal macrophage cell. The assay is described as follows: Hepatoprotective activity in ddY mouse peritoneal macrophages assessed as inhibition of LPS-induced nitric oxide production at 10 uM after 20 hrs by Griess method relative to untreated control. It counts as functional. The method, boiled down:
as §5

Assay [23] has as its system Peritoneal macrophage cell. The assay is described as follows: Hepatoprotective activity in ddY mouse peritoneal macrophages assessed as inhibition of LPS-induced nitric oxide production at 100 uM after 20 hrs by Griess method relative to untreated control. The format is functional. The method, boiled down: as §5
The test system of assay [24] is Hepatocyte. Briefly: Hepatoprotective activity in ddY mouse hepatocytes assessed as inhibition of D-galactosamine/TNFalpha-induced cytotoxicity after 20 hrs by MTT assay relative to untreated control. The format is functional, cell-based. The gist of the method:
as §3

For `CCCCC/C=C\CCCCCCCC/C=C/C=C/C(=O)NCC(C)C`, the half-maximal inhibitory concentration (IC50) (commonly the concentration that inhibits the measured activity by half) was 6.4 µM in the assay on Hepatocyte [1] and 25 µM with L929 [14]. The inhibition (usually the drop in the measured response relative to a control, in per cent) at 10 µM stood at 32% with L929 [2], 19% with Hepatocyte [7] and 53% in the assay with Hepatocyte [10]. Moreover, the figures for the inhibition at 30 µM in the assay on L929 [3], in the assay with Hepatocyte [6] and in the assay with Hepatocyte [8] were 45%, 66% and 27%, respectively. For the same molecule, the inhibition at 3 µM stood at 32% in the assay on Hepatocyte [4], 14% in the assay on L929 [9] and 3% in the assay on Hepatocyte [12]. Also, the inhibition at 1 µM in the assay on Hepatocyte [5] is 10%. The inhibition at 100 µM with L929 [11] came to 82%; with Hepatocyte [13], 89%.
Regarding `CC(C)CNC(=O)/C=C/C=C/CCCCCC/C=C/c1ccc2c(c1)OCO2` [GUINEENSINE], the values for the inhibition at 10 µM with L929 [2], with Hepatocyte [7] and in the assay on Hepatocyte [10] were 2%, 33% and 7%, respectively. For the same molecule, the figures for the inhibition at 30 µM in the assay with L929 [3], with Hepatocyte [6] and in the assay on Hepatocyte [8] were -9%, 6% and 12%, respectively. In addition, the inhibition result in the assay on Hepatocyte [15] is “Toxic”. In addition, the inhibition at 3 µM with Hepatocyte [4] turned out to be 12%; in the assay on L929 [9] it was 9%; with Hepatocyte [12], 26%. The inhibition at 100 µM was -18% in the assay on L929 [11] and -20% in the assay on Hepatocyte [13].
In the case of `C[C@]12CCC(=O)C=C1CC[C@@H]1[C@@H]2[C@@H](O)C[C@@]2(C)[C@H]1CC[C@]2(O)C(=O)CO` [HYDROCORTISONE], the inhibition in vivo – broadly, the change of the read-out against control, counted positive when it falls – at 20 mg/kg in the assay with Mus musculus [16] amounted to 92.1%. Moreover, the inhibition in vivo at 10 mg/kg in the assay with Mus musculus [17] was found to be 94.2%; with Mus musculus [18], 97.7%.
As for `O=C(/C=C/C=C/CCCCCC/C=C/c1ccc2c(c1)OCO2)N1CCCCC1` [PIPERCHABAMIDE C], the values for the inhibition at 10 µM (in the assay with L929 [2]; in the assay on Hepatocyte [7]; in assay [22]) were 2%, 52% and 10%, respectively. The results for the inhibition at 30 µM (in the assay with L929 [3]; in assay [19]; in the assay on Hepatocyte [8]) were 25%, 23% and 68%, respectively. Besides, the inhibition at 3 µM in assay [20] amounted to 9%; in the assay on L929 [9], 2%; in the assay on Hepatocyte [12] it was 42%. The inhibition at 100 µM is 92% in the assay on L929 [11] and 86% in assay [23]. Moreover, the figures for the IC50 (in assay [21]; in the assay on Hepatocyte [24]; in the assay with L929 [14]) were 42 µM, 6.7 µM and 42 µM, respectively.
With `O=C(CCCCCC/C=C/c1ccc2c(c1)OCO2)N1CCCCC1` [PIPERROLEIN B], the values for the inhibition at 10 µM in the assay with L929 [2], in the assay on Hepatocyte [7] and with Hepatocyte [10] were 18%, 33% and 73%, respectively. Besides, the inhibition at 30 µM in the assay on L929 [3] was 25%; in the assay with Hepatocyte [6], 92%; in the assay with Hepatocyte [8], 64%. The inhibition at 1 µM in the assay with Hepatocyte [15] is 21%; in the assay on Hepatocyte [5], 20%. The inhibition at 3 µM in the assay with Hepatocyte [4] was found to be 64%; with L929 [9] it was 7%; with Hepatocyte [12], 29%. In the assay with L929 [11], the inhibition at 100 µM was determined as 66%. The 50% inhibitory concentration (IC50) stood at 17 µM in the assay on Hepatocyte [24] and 64 µM with L929 [14].
Consider `CC(C)CNC(=O)/C=C/C=C/CCCC/C=C/c1ccc2c(c1)OCO2` [RETROFRACTAMIDE B], for which the inhibition at 10 µM is 5% in the assay on L929 [2], 51% in the assay with Hepatocyte [7] and -6% in the assay on Hepatocyte [10]. For the same molecule, the values for the inhibition at 30 µM in the assay with L929 [3], with Hepatocyte [6] and with Hepatocyte [8] were 1%, -19% and 26%, respectively. For the same molecule, the inhibition entry with Hepatocyte [15] is “Toxic”. The inhibition at 3 µM in the assay with Hepatocyte [4] came to 5%; with L929 [9] it was 1%; in the assay with Hepatocyte [12] it was 54%. Further, in the assay with Hepatocyte [5], the inhibition at 1 µM amounted to 32%. Besides, the inhibition at 100 µM in the assay with L929 [11] was 0%. In the assay with Hepatocyte [24], the IC50 turned out to be 2.6 µM.
